# Measured values of several laboratories.
# FLT3 D835V: Receptor-type tyrosine-protein kinase FLT3 (FLT3, Homo sapiens, UniProt P36888, D835V)
# FLT3 F691L/ITD: Receptor-type tyrosine-protein kinase FLT3 (FLT3, Homo sapiens, UniProt P36888, F691L/ITD)
# FLT3: Receptor-type tyrosine-protein kinase FLT3 (FLT3, Homo sapiens, UniProt P36888)
# FLT3 R834Q: Receptor-type tyrosine-protein kinase FLT3 (FLT3, Homo sapiens, UniProt P36888, R834Q)
# FLT3 K663Q: Receptor-type tyrosine-protein kinase FLT3 (FLT3, Homo sapiens, UniProt P36888, K663Q)
# FLT3 autoinhibited: Receptor-type tyrosine-protein kinase FLT3, autoinhibited (FLT3, Homo sapiens, UniProt P36888)
# FLT3 D835Y: Receptor-type tyrosine-protein kinase FLT3 (FLT3, Homo sapiens, UniProt P36888, D835Y)
Structure (SMILES),target,observed,mode,method,tested at,quantity,value
N[C@@H]1CCN(c2nccc(-c3cnn4ncccc34)n2)C1,FLT3 D835V,binding,,,1 µM,remaining binding,65%
CC(=O)Nc1c(C(C)=O)c(=O)n(C)c2nc(-c3ccc(Cl)cc3Cl)c(-c3ccc(Cl)cc3)cc12,FLT3 F691L/ITD,cell-free assay,,competition with immobilised ligand,1 µM,remaining binding,100%
N#CCCc1ccc2c(c1)-c1[nH]c3ccc([N+](=O)[O-])cc3c1CC(=O)N2,FLT3,cell-free assay,,,0.5 µM,remaining signal,15.1%
CN(c1nccc(-c2cnn3ncccc23)n1)C1CC1,FLT3 D835V,binding,,,1 µM,remaining binding,78%
Cc1cnc(Nc2ccc(C(=O)N3CCC(N4CCCC4)CC3)cc2)nc1-c1cc2ccccc2s1,FLT3 R834Q,binding,,competition with immobilised ligand,1 µM,remaining binding,6.2%
Cc1cc(NC(=O)c2cccc3cc(-c4cccc5[nH]nc(N)c45)ccc23)ccc1F,FLT3,enzyme activity,inhibitor,,0.1 µM,activity vs control,109%
NS(=O)(=O)c1cc(NC(=O)Cc2ccccc2)ccc1Oc1cccc(Cl)c1,FLT3 D835V,cell-free assay,,competition with immobilised ligand,1 µM,remaining binding,86%
O=[N+]([O-])c1cccc2[nH]c(CNc3nc(N4CCOCC4)nc4c3ncn4-c3ccsc3)nc12,FLT3 K663Q,binding,,competition with immobilised ligand,10 µM,binding vs control,5.2%
Cc1cnn2ncc(-c3ccnc(N(C)C)n3)c2c1,FLT3 autoinhibited,binding,,,1 µM,remaining binding,84%
C[C@H](c1ccnc(Nc2nc3ccc(-c4cc(N(C)C)ncn4)cc3[nH]2)c1)N1CCN(C(=O)CC(F)(F)F)CC1,FLT3,cell-free assay,,competition with immobilised ligand,0.1 µM,remaining binding,67%
O=C(NCCCN1CCOCC1)c1ccc(Nc2ncc(Cl)c(-c3ccc(Cl)s3)n2)cc1,"Receptor-type tyrosine-protein kinase FLT3 (FLT3, Homo sapiens, UniProt P36888, D835H)",binding,,competition with immobilised ligand,1 µM,remaining binding,3.1%
O=C(Nc1cccnn1)N1CCC(=Cc2cccc(Oc3ccc(C(F)(F)F)cn3)c2)CC1,FLT3 D835Y,cell-free assay,,competition with immobilised ligand,1 µM,remaining binding,100%
O=C(NCCCN1CCOCC1)c1ccc(Nc2nccc(-c3cc4ccccc4s3)n2)cc1,FLT3 autoinhibited,binding,,competition with immobilised ligand,1 µM,remaining binding,67%
C[C@@H]1CCN(c2nccc(-c3cnn4ncccc34)n2)C1,FLT3 D835V,binding,,,1 µM,remaining binding,51%
Cc1ccc(C(=O)NCc2ccsc2)cc1C#Cc1cn(C(C)C)c2ncnc(N)c12,FLT3,enzyme activity,inhibitor,,1 µM,activity vs control,80%
CCCCN(CCCC)C(=O)CN1C[C@@H](c2cc(OC)c3c(c2)OCO3)[C@H](C(=O)O)[C@H]1CC(C)(C)CCC,FLT3 autoinhibited,cell-free assay,,competition with immobilised ligand,1 µM,remaining binding,97.4%
Cc1cnc(NC2CCOCC2)nc1-n1cnc(C(=O)NC(CN)c2cc(F)cc(Cl)c2)c1 (centres unmarked),FLT3,enzyme activity,inhibitor,radiometric,1 µM,remaining activity,94%
Cc1ccc(C(=O)Nc2ccc(CN3CCN(C)CC3)c(C(F)(F)F)c2)cc1C#Cc1cnc2cccnn12,FLT3 R834Q,enzyme activity,inhibitor,,23.5 nM,remaining activity,5%
CO[C@@H](C)c1c(Nc2ccc([C@@H](N(C)C(=O)C3CCS(=O)(=O)CC3)C(F)(F)F)cc2)cnc2cc(Cl)nn12,FLT3 F691L/ITD,cell-free assay,,competition with immobilised ligand,1 µM,remaining binding,87%
c1cnn2ncc(-c3ccnc(N4CCC45COC5)n3)c2c1,FLT3 K663Q,binding,,,1 µM,remaining binding,100%
O=C1NC(=O)c2cc(Nc3ccc(F)cc3)c(Nc3ccc(F)cc3)cc21,FLT3,cell-free assay,,,0.5 µM,remaining signal,91.5%
CN(C)c1ncc(F)c(-c2cnn3ncccc23)n1,FLT3 D835Y,binding,,,1 µM,remaining binding,100%
COc1cc(-c2cn(C3CCc4ccccc4N(CC(F)(F)F)C3=O)nn2)ccc1-n1ccc(C)n1 (centres unmarked),"Receptor-type tyrosine-protein kinase FLT3 (FLT3, Homo sapiens, UniProt P36888, N841I)",cell-free assay,,competition with immobilised ligand,1 µM,remaining binding,100%
